According to ChEMBL document CHEMBL4765427, “A low toxic CRM1 degrader: Synthesis and anti-proliferation on MGC803 and HGC27” (Eur J Med Chem, 2020):
Active and inactive are the calls of the source. The rule behind the calls is not given here.

Tests used:
[1] = target: Cellular tumor antigen p53 (Homo sapiens) (UniProt P04637); test: Induction of p53 cytoplasmic translocation in human MGC-803 cells at 5 uM measured after 6 hrs in presence of proteasome inhibitor MG132 by DAPI staining based immunofluorescence assay; assay type: cell-based; details: filed as modulator, dose 10.0 µM, in the assay text read “at 10 uM” for “at 5 uM”
Outline: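 Cells pretreated ±0.05 μM MG132 for 1 h, then compound for 6 h. Fixed in 4% paraformaldehyde for 30 min, permeabilized with 0.1% Triton X-100 for 10 min, blocked with 10% normal goat serum for 30 min. Stained with p53 antibody (green) and DAPI nuclei, imaged by confocal microscopy.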

[2] = target: Exportin-1 (Homo sapiens) (UniProt O14980); test: Induction of CRM1 degradation in human HGC-27 cells assessed as reduction in CRM1 expression at 5 uM measured after 24 hrs by Western blot analysis; assay type: cell-based
Outline: (§1)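 MGC803 and HGC27 cells were exposed to 5 μM compound for 24 h with or without 0.05 μM MG132. CRM1 protein was measured by Western blot on RIPA lysates, with BCA normalization, SDS-PAGE/PVDF transfer and ECL detection.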

[3] = target: Cellular tumor antigen p53 (Homo sapiens) (UniProt P04637); test: Induction of p53 cytoplasmic translocation in human MGC-803 cells assessed as increase in p53 bound BCL-XL expression at 5 uM measured after 24 hrs in presence of proteasome inhibitor MG132 by immunoprecipitation method; assay type: cell-based; details: filed as modulator, dose 10.0 µM, in the assay text read “at 10 uM” for “at 5 uM”
Outline: (§2)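 Cells pretreated with 0.05 μM MG132 for 1 h, then exposed to compound for 24 h. Proteins co-precipitated with anti-p53 antibody and detected by immunoblot.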

[4] = target: Exportin-1 (Homo sapiens) (UniProt O14980); test: Induction of CRM1 degradation in human HGC-27 cells assessed as reduction in CRM1 expression measured after 24 hrs by Western blot analysis; assay type: cell-based; details: dose 1.25-10 µM
[5] = target: Exportin-1 (Homo sapiens) (UniProt O14980); test: Induction of CRM1 degradation in human HGC-27 cells assessed as reduction in CRM1 expression at 5 uM measured after 24 hrs in presence of proteasome inhibitor bortezomib by Western blot analysis; assay type: cell-based
[6] = target: Cellular tumor antigen p53 (Homo sapiens) (UniProt P04637); test: Induction of p53 cytoplasmic translocation in human MGC-803 cells at 5 uM measured after 24 hrs in presence of proteasome inhibitor MG132 by immunoprecipitation method; assay type: cell-based; details: filed as modulator, dose 10.0 µM, in the assay text read “at 10 uM” for “at 5 uM”; outline: as §2
[7] = target: Exportin-1 (Homo sapiens) (UniProt O14980); test: Induction of CRM1 degradation in human MGC-803 cells assessed as reduction in CRM1 expression at 5 uM measured after 24 hrs by Western blot analysis; assay type: cell-based; outline: as §1
[8] = target: Exportin-1 (Homo sapiens) (UniProt O14980); test: Induction of CRM1 degradation in human HGC-27 cells assessed as reduction in CRM1 expression at 5 uM measured after 24 hrs in presence of proteasome inhibitor MG132 by Western blot analysis; assay type: cell-based; outline: as §1
[9] = target: Exportin-1 (Homo sapiens) (UniProt O14980); test: Induction of CRM1 degradation in human MGC-803 cells assessed as reduction in CRM1 expression at 5 uM measured after 24 hrs in presence of proteasome inhibitor MG132 by Western blot analysis; assay type: cell-based; outline: as §1
[10] = target: Cellular tumor antigen p53 (Homo sapiens) (UniProt P04637); test: Induction of p53 cytoplasmic translocation in human MGC-803 cells assessed as increase in p53 bound BCL-XL expression at 10 uM measured after 6 hrs in presence of proteasome inhibitor MG132 by DAPI staining based immunofluorescence assay; details: filed as modulator
[11] = target: Exportin-1 (Homo sapiens) (UniProt O14980); test: Induction of CRM1 degradation in human MGC-803 cells assessed as reduction in CRM1 expression measured after 24 hrs by Western blot analysis; assay type: cell-based
[12] = target: Cellular tumor antigen p53 (Homo sapiens) (UniProt P04637); test: Induction of p53 cytoplasmic translocation in human MGC-803 cells assessed as increase in p53 bound BCL2 expression at 5 uM measured after 24 hrs in presence of proteasome inhibitor MG132 by immunoprecipitation method; assay type: cell-based; details: filed as modulator, dose 10.0 µM, in the assay text read “at 10 uM” for “at 5 uM”; outline: as §2
[13] = target: Exportin-1 (Homo sapiens) (UniProt O14980); test: Induction of CRM1 degradation in human MGC-803 cells assessed as reduction in CRM1 expression at 5 uM measured after 24 hrs in presence of proteasome inhibitor bortezomib by Western blot analysis; assay type: cell-based
[14] = target: Exportin-1 (Homo sapiens) (UniProt O14980); test: Induction of CRM1 degradation in human MGC-803 cells assessed as increase in Ranbp1 accumulation in nucleus at 10 uM measured after 6 hrs by DAPI staining based immunofluorescence assay; assay type: cell-based
Outline: (§3)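 MGC803 cells were exposed to 10 μM compound for 0 or 6 h. They were fixed in 4% paraformaldehyde for 30 min, permeabilized with 0.1% Triton X-100 for 10 min and blocked with 10% goat serum for 30 min. Staining used anti-Ranbp1 or anti-p53 (green) with DAPI nuclei, and nuclear localization was imaged by confocal microscopy.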

[15] = target: Exportin-1 (Homo sapiens) (UniProt O14980); test: Induction of CRM1 degradation in human MGC-803 cells assessed as increase in p53 accumulation in nucleus at 10 uM measured after 6 hrs by DAPI staining based immunofluorescence assay; assay type: cell-based; outline: as §3
[16] = target: Cellular tumor antigen p53 (Homo sapiens) (UniProt P04637); test: Induction of p53 cytoplasmic translocation in human MGC-803 cells assessed as increase in p53 bound BCL2 expression at 10 uM measured after 6 hrs in presence of proteasome inhibitor MG132 by DAPI staining based immunofluorescence assay; details: filed as modulator
[17] = system: MGC-803; test: Antiproliferative activity against human MGC-803 cells by MTT assay; assay type: functional, cell-based
Outline: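 They were seeded at 5×10⁴/well and cultured overnight, then exposed to compound for 24 h. MTT (5 mg/mL solution) was added for 4 h at 37 °C, formazan was dissolved in DMSO, and absorbance was read at 490 nm. Each experiment was run three times.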

Chain of Cellular tumor antigen p53 (Homo sapiens) (P04637 whole entry, looked up): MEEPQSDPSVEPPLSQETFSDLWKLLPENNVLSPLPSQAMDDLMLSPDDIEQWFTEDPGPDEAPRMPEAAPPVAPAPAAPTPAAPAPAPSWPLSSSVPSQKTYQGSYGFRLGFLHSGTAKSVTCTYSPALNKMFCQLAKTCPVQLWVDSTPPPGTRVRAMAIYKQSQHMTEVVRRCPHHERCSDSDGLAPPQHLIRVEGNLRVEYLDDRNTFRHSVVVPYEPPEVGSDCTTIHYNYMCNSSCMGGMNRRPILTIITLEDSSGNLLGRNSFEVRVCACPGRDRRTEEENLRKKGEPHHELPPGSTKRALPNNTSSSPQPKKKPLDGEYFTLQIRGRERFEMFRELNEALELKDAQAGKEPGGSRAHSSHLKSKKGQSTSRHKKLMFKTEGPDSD
Chain of Exportin-1 (Homo sapiens) (O14980 whole entry): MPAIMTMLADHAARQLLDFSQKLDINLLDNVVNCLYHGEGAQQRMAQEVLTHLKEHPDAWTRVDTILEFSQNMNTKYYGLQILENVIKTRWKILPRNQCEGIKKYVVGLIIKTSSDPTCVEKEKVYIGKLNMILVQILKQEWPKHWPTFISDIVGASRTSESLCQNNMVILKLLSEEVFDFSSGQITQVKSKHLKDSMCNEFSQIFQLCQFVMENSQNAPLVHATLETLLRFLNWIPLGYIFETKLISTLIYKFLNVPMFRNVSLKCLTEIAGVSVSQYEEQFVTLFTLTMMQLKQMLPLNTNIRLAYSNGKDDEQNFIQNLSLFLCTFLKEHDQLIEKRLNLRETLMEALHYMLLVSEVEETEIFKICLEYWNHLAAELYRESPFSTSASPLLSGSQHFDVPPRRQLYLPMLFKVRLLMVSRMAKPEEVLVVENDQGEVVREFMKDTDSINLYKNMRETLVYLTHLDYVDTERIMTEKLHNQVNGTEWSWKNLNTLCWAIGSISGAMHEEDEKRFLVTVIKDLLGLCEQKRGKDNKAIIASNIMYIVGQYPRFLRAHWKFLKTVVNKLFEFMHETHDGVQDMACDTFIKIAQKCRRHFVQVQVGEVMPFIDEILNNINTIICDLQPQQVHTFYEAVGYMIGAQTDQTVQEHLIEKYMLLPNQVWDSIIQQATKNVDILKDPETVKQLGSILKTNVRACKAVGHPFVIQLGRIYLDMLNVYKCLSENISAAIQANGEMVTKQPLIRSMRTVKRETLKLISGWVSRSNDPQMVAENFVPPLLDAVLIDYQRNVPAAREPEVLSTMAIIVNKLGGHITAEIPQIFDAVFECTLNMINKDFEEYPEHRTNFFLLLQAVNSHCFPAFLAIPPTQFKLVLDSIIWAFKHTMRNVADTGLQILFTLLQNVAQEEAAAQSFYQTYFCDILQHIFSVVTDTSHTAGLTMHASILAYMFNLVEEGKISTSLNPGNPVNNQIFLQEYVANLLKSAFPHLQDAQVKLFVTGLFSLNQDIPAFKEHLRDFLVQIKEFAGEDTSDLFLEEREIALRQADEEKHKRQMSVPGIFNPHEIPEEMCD

## Cc1ccc(C(C)C)c(OC[C@H]2CC=CC(=O)O2)c1
[1]
  Activity: Active
[2]
  Activity: Active
[3]
  Activity: Active
[4]
  Activity: Dose-dependent effect
[5]
  Activity: inactive
[6]
  Activity: Active
[7]
  Activity: Active
[8]
  Activity: inactive
[9]
  Activity: inactive
[10]
  Activity: Active
[11]
  Activity: Dose-dependent effect
[12]
  Activity: Active
[13]
  Activity: inactive
[14]
  Activity: Active
[15]
  Activity: Active
[16]
  Activity: Active

## O=C1C=CC[C@H](COc2ccc3c(c2)OCO3)O1
[17]
  IC50: 12 µM

## O=c1[nH]cc(F)c(=O)[nH]1 [FLUOROURACIL]
[17]
  IC50: 24.8 µM
